Assay results from ChEMBL document CHEMBL1649324, “In vitro activity of tebipenem, a new oral carbapenem antibiotic, against beta-lactamase-nonproducing, ampicillin-resistant Haemophilus influenzae” (2010).
In brackets after ≈: the same amount, converted by molar mass.

Legend:
Assay type in all cases: functional
[1] = system: Haemophilus influenzae; assay: Antimicrobial activity against gLow-BLNAR Haemophilus influenzae by agar dilution method
Summary of the method: (§1)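 Agar dilution on Mueller-Hinton agar with 0.5% yeast extract, 2% defibrinated heat-treated horse blood and 15 μg/ml β-NAD+. Plates were incubated 20 h at 37°C in 5% CO2, and the MIC was read. Clinical pediatric isolates (2005–2008) were assigned to genetic resistance classes by PCR.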

[2] = system: Haemophilus influenzae; assay: Antimicrobial activity against gBLNAS Haemophilus influenzae by agar dilution method; summary of the method: as §1
[3] = system: Haemophilus influenzae; assay: Antimicrobial activity against gBLPACR-2 Haemophilus influenzae by agar dilution method
Summary of the method: (§2)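 Agar dilution MICs on Mueller-Hinton agar with 0.5% yeast extract, 2% defibrinated heat-treated horse blood and 15 μg/ml β-NAD+. Plates read after 20 h at 37°C in 5% CO2. Paediatric clinical isolates (2005–2008) assigned to genetic β-lactam resistance class by PCR. Values are MIC range, MIC50 and MIC90 per class.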

[4] = system: Haemophilus influenzae; assay: Antimicrobial activity against gBLPACR-1 Haemophilus influenzae by agar dilution method; summary of the method: as §1
[5] = system: Haemophilus influenzae; assay: Antimicrobial activity against gBLNAR Haemophilus influenzae by agar dilution method; summary of the method: as §2
[6] = system: Haemophilus influenzae; assay: Antimicrobial activity against gBLPAR-TEM1 Haemophilus influenzae by agar dilution method; summary of the method: as §2
[7] = system: Haemophilus influenzae; assay: Bactericidal activity against gBLNAR Haemophilus influenzae JPH002 assessed as reduction in bacterial load at MIC after 6 hrs by time-kill analysis
Summary of the method: (§3)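 Colonies precultured on chocolate agar were suspended in MH broth to 0.5 McFarland, diluted 10-fold in MH broth with yeast extract, horse blood and β-NAD+, then grown 120 min at 37°C. 500 μl was inoculated into 9.5 ml of the same supplemented broth containing drug at the MIC or 2× MIC, with or without 10% fresh human serum. Tubes were incubated static and viable counts sampled at set intervals.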

[8] = system: Haemophilus influenzae; assay: Bactericidal activity against gBLNAR Haemophilus influenzae JPH1306 assessed as reduction in bacterial load at MIC after 4 hrs by time-kill analysis; summary of the method: as §3
[9] = system: Haemophilus influenzae; assay: Bactericidal activity against gBLNAR Haemophilus influenzae JPH002 assessed as reduction in bacterial load at MIC after 6 hrs by time-kill analysis in presence of 10% human serum; summary of the method: as §3
[10] = system: Haemophilus influenzae; assay: Bactericidal activity against gBLNAR Haemophilus influenzae JPH1306 assessed as reduction in bacterial load at MIC after 6 hrs by time-kill analysis in presence of 10% human serum; summary of the method: as §3
[11] = system: Haemophilus influenzae; assay: Bactericidal activity against gBLNAR Haemophilus influenzae JPH1306 assessed as reduction in bacterial load at MIC after 6 hrs by time-kill analysis; summary of the method: as §3
[12] = system: Haemophilus influenzae; assay: Bactericidal activity against gBLNAR Haemophilus influenzae JPH002 assessed as reduction in bacterial load at MIC after 4 hrs by time-kill analysis in presence of 10% human serum; summary of the method: as §3
[13] = system: Haemophilus influenzae; assay: Bactericidal activity against gBLNAR Haemophilus influenzae JPH1306 assessed as reduction in bacterial load at MIC after 4 hrs by time-kill analysis in presence of 10% human serum; summary of the method: as §3
[14] = system: Haemophilus influenzae; assay: Bactericidal activity against gBLNAR Haemophilus influenzae JPH002 assessed as reduction in bacterial load at MIC after 4 hrs by time-kill analysis; summary of the method: as §3
[15] = system: Haemophilus influenzae; assay: Bactericidal activity against gBLNAR Haemophilus influenzae JPH002 assessed as reduction in bacterial load at MIC after 2 hrs by time-kill analysis in presence of 10% human serum; summary of the method: as §3
[16] = system: Haemophilus influenzae; assay: Bactericidal activity against gBLNAR Haemophilus influenzae JPH1306 assessed as reduction in bacterial load at MIC after 2 hrs by time-kill analysis in presence of 10% human serum; summary of the method: as §3

SMILES | MIC [1] | MIC50 [1] | MIC90 [1] | MIC50 [2] | MIC90 [2] | MIC [3] | MIC [4] | MIC50 [5] | MIC90 [5] | MIC [6] | log10cfu [7] | log10cfu [8] | log10cfu [9] | log10cfu [10] | log10cfu [11] | log10cfu [12] | log10cfu [13] | log10cfu [14] | log10cfu [15] | log10cfu [16]
C=CC1=C(C(=O)O)N2C(=O)[C@@H](NC(=O)/C(=N\O)c3csc(N)n3)[C@H]2SC1 [CEFDINIR] | 0.5 µg/mL (≈ 1.26 µM) | 0.5 µg/mL (≈ 1.26 µM) | 2 µg/mL (≈ 5.06 µM) | 0.25 µg/mL (≈ 0.632 µM) | 0.5 µg/mL (≈ 1.26 µM) | 8 µg/mL (≈ 20.2 µM) | 1 µg/mL (≈ 2.53 µM) | 8 µg/mL (≈ 20.2 µM) | 32 µg/mL (≈ 80.9 µM) | 0.25 µg/mL (≈ 0.632 µM) |  |  |  |  |  |  |  |  |  | 
CC1(C)S[C@@H]2[C@H](NC(=O)[C@H](N)c3ccc(O)cc3)C(=O)N2[C@H]1C(=O)O [AMOXICILLIN] |  | 2 µg/mL (≈ 5.47 µM) | 4 µg/mL (≈ 10.9 µM) | 0.5 µg/mL (≈ 1.37 µM) | 0.5 µg/mL (≈ 1.37 µM) | 2 µg/mL (≈ 5.47 µM) | 8 µg/mL (≈ 21.9 µM) | 8 µg/mL (≈ 21.9 µM) | 32 µg/mL (≈ 87.6 µM) | 8 µg/mL (≈ 21.9 µM) |  |  |  |  |  |  |  |  |  | 
CC1(C)S[C@@H]2[C@H](NC(=O)[C@H](N)c3ccccc3)C(=O)N2[C@H]1C(=O)O [AMPICILLIN] |  | 1 µg/mL (≈ 2.86 µM) | 1 µg/mL (≈ 2.86 µM) | 0.25 µg/mL (≈ 0.715 µM) | 0.5 µg/mL (≈ 1.43 µM) | 2 µg/mL (≈ 5.72 µM) | 8 µg/mL (≈ 22.9 µM) | 2 µg/mL (≈ 5.72 µM) | 8 µg/mL (≈ 22.9 µM) | 8 µg/mL (≈ 22.9 µM) |  |  |  |  |  |  |  |  |  | 
C[C@@H](O)[C@H]1C(=O)N2C(C(=O)O)=C(S[C@@H]3CN[C@H](C(=O)N(C)C)C3)[C@H](C)[C@H]12 [MEROPENEM] |  | 0.12 µg/mL (≈ 0.313 µM) | 0.25 µg/mL (≈ 0.652 µM) | 0.063 µg/mL (≈ 0.164 µM) | 0.12 µg/mL (≈ 0.313 µM) | 0.063 µg/mL (≈ 0.164 µM) | 0.063 µg/mL (≈ 0.164 µM) | 0.25 µg/mL (≈ 0.652 µM) | 0.5 µg/mL (≈ 1.3 µM) | 0.031 µg/mL (≈ 0.0808 µM) |  |  |  |  |  |  |  |  |  | 
CC[C@H]1OC(=O)[C@H](C)[C@@H](O[C@H]2C[C@@](C)(OC)[C@@H](O)[C@H](C)O2)[C@H](C)[C@@H](O[C@@H]2O[C@H](C)C[C@H](N(C)C)[C@H]2O)[C@](C)(OC)C[C@@H](C)C(=O)[C@H](C)[C@@H](O)[C@]1(C)O [CLARITHROMYCIN] |  | 8 µg/mL (≈ 10.7 µM) | 16 µg/mL (≈ 21.4 µM) | 8 µg/mL (≈ 10.7 µM) | 16 µg/mL (≈ 21.4 µM) | 8 µg/mL (≈ 10.7 µM) | 8 µg/mL (≈ 10.7 µM) | 8 µg/mL (≈ 10.7 µM) | 16 µg/mL (≈ 21.4 µM) | 8 µg/mL (≈ 10.7 µM) |  |  |  |  |  |  |  |  |  | 
CC[C@H]1OC(=O)[C@H](C)[C@@H](O[C@H]2C[C@@](C)(OC)[C@@H](O)[C@H](C)O2)[C@H](C)[C@@H](O[C@@H]2O[C@H](C)C[C@H](N(C)C)[C@H]2O)[C@](C)(O)C[C@@H](C)CN(C)[C@H](C)[C@@H](O)[C@]1(C)O [AZITHROMYCIN] |  | 2 µg/mL (≈ 2.67 µM) | 2 µg/mL (≈ 2.67 µM) | 2 µg/mL (≈ 2.67 µM) | 4 µg/mL (≈ 5.34 µM) | 2 µg/mL (≈ 2.67 µM) | 2 µg/mL (≈ 2.67 µM) | 2 µg/mL (≈ 2.67 µM) | 4 µg/mL (≈ 5.34 µM) | 1 µg/mL (≈ 1.34 µM) |  |  |  |  |  |  |  |  |  | 
C[C@@H](O)[C@H]1C(=O)N2C(C(=O)O)=C(SC3CN(C4=NCCS4)C3)[C@H](C)[C@H]12 [TEBIPENEM] |  | 0.25 µg/mL (≈ 0.652 µM) | 0.5 µg/mL (≈ 1.3 µM) | 0.063 µg/mL (≈ 0.164 µM) | 0.12 µg/mL (≈ 0.313 µM) | 0.25 µg/mL (≈ 0.652 µM) | 0.12 µg/mL (≈ 0.313 µM) | 0.25 µg/mL (≈ 0.652 µM) | 1 µg/mL (≈ 2.61 µM) | 0.063 µg/mL (≈ 0.164 µM) | 3 | 3 | 3 | 3 | 3 | 3 | 3 | 3 | 3 | 3
CO/N=C(\C(=O)N[C@@H]1C(=O)N2C(C(=O)O)=C(COC(C)=O)CS[C@H]12)c1csc(N)n1 [CEFOTAXIME] |  | 0.031 µg/mL (≈ 0.0681 µM) | 0.12 µg/mL (≈ 0.263 µM) | 0.016 µg/mL (≈ 0.0351 µM) | 0.031 µg/mL (≈ 0.0681 µM) | 0.25 µg/mL (≈ 0.549 µM) | 0.031 µg/mL (≈ 0.0681 µM) | 0.5 µg/mL (≈ 1.1 µM) | 1 µg/mL (≈ 2.2 µM) | 0.008 µg/mL (≈ 0.0176 µM) |  |  |  |  |  |  |  |  |  | 
